Activity calls are given as the source filed them. The calls are words filed in the database; no cut-off is given here.
What was measured:
[1] = system: Leishmania amazonensis; test: Antileishmanial activity against Leishmania amazonensis MHOM/BR/77/LTB0016 promastigotes after 72 hrs by Alamarblue assay; format: functional, organism-based; details: MHOM/BR/77/LTB0016, 72 h
Outline: (§1)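 Log-phase promastigotes (10⁵/well, grown in Schneider's medium with 10% FBS at 26 °C) added to serial compound dilutions in phenol red-free RPMI 1640 with 10% heat-inactivated FBS, plus 10% alamarBlue. Incubated 72 h at 27 °C in the dark. Read at 560 nm against 590 nm reference. Single-concentration screen at 25 µM. IC50 by non-linear regression. Three experiments, each in duplicate.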

[2] = system: Leishmania donovani; test: Antileishmanial activity against Leishmania donovani MHOM/IN/90/GE1F8R promastigotes after 72 hrs by Alamarblue assay; format: functional, organism-based; outline: as §1
[3] = Cytotoxicity against mouse J774A.1 cells; format: cell-based, J774.A1
[4] = system: Leishmania amazonensis; test: Antileishmanial activity against Leishmania amazonensis MHOM/BR/77/LTB0016 amastigotes infected in mouse J774A.1 cells assessed as reduction in transformation of rescued amastigotes to promastiogtes after 24 hrs by Alamarblue assay; format: functional, organism-based; details: MHOM/BR/77/LTB0016, J774.A1, 24 h
[5] = system: Leishmania amazonensis; test: Induction of mitochondrial membrane potential loss in Leishmania amazonensis MHOM/BR/77/LTB0016 promastigotes at antileishmanial IC90 after 24 hrs by JC-1 staining-based spectrofluorometric analysis; format: functional, organism-based
[6] = Selectivity index, ratio of CC50 for mouse J774A.1 cells to IC50 for Leishmania amazonensis MHOM/BR/77/LTB0016 amastigotes infected in mouse J774A.1 cells; format: toxicity, cell-based; details: read-out: Ratio CC50/IC50
Outline: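 SI = CC50 in J774A.1 macrophages divided by IC50 against intracellular L. amazonensis amastigotes.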

[7] = system: Leishmania amazonensis; test: Potency index, ratio of miltefosine IC50 to compound IC50 for Leishmania amazonensis MHOM/BR/77/LTB0016 amastigotes infected in mouse J774A.1 cells; format: functional
[8] = system: Leishmania donovani; test: Antileishmanial activity against Leishmania donovani MHOM/SD/00/1S-2D promastigotes preincubated for 2 hrs followed by compound wash measured after 48 hrs by MTT assay; format: functional, organism-based
[9] = system: Leishmania amazonensis; test: Antileishmanial activity against Leishmania amazonensis MHOM/BR/77/LTB0016 promastigotes at 25 uM after 72 hrs by Alamarblue assay relative to control; format: functional; outline: as §1
[10] = system: Leishmania donovani; test: Antileishmanial activity against Leishmania donovani MHOM/IN/90/GE1F8R promastigotes at 25 uM after 72 hrs by Alamarblue assay relative to control; format: functional; outline: as §1

Compound	IC50 [1]	IC50 [2]	further results
O=C1C=Cc2cccc3cccc1c23 [PERINAPHTHENONE]	> 25 µM	> 25 µM	
O=C1C=Cc2cccc3ccc(NCCO)c1c23	27.4 µM	> 25 µM	
O=C1C=Cc2cccc3ccc(Nc4cccnc4)c1c23	> 25 µM	> 25 µM	
O=C1C(Nc2ccccc2)=Cc2cccc3cccc1c23	> 25 µM	> 25 µM	
O=C1C=Cc2c(NCc3ccccc3)ccc3cccc1c23	> 25 µM	> 25 µM	
CN(CCO)C1=CC(=O)c2cccc3cccc1c23	> 25 µM	> 25 µM	
N#Cc1ccc(NC2=Cc3cccc4cccc(c34)C2=O)cc1	> 25 µM	> 25 µM	
O=C1C=Cc2cccc3ccc(Nc4ccccc4)c1c23	> 25 µM	> 25 µM	
O=C1C=Cc2cccc3ccc(N4CCN(Cc5ccccc5)CC4)c1c23	11.6 µM	14 µM	CC50 [3]: 91.7 µM; IC50 [4]: 600 nM; Activity [5]: inactive; selectivity ratio [6]: 153; Ratio IC50 [7]: 3 - 5
O=C1C(NCc2ccccc2)=Cc2cccc3cccc1c23	> 25 µM	> 25 µM	
O=C1C=C(N2CCOCC2)c2cccc3cccc1c23	> 25 µM	> 25 µM	
O=C1C=Cc2cccc3ccc(N4CCN(c5ncccn5)CC4)c1c23	> 25 µM	> 25 µM	
CCCNc1ccc2cccc3c2c1C(=O)C=C3	> 25 µM	> 25 µM	
O=C1C(O)=Cc2cccc3ccc(-c4ccccc4)c1c23			IC50 [8]: 35 to 40 µM
O=C1C=Cc2cccc3ccc(N4CCCCC4)c1c23	> 25 µM	> 25 µM	
O=C1C=Cc2cccc3ccc(NCc4ccccc4)c1c23	3.5 µM	8.3 µM	CC50 [3]: 9.4 µM; IC50 [4]: 2300 nM; Activity [5]: Active; selectivity ratio [6]: 4.1
O=C1C(N2CCN(c3ncccn3)CC2)=Cc2cccc3cccc1c23	> 25 µM	> 25 µM	
NC1=Cc2cccc3cccc(c23)C1=O	> 25 µM	> 25 µM	Activity [9]: <25%; Activity [10]: <25%
O=C1C=C(NCc2ccccc2)c2cccc3cccc1c23	> 25 µM	> 25 µM	
CN(C)CCNc1ccc2cccc3c2c1C(=O)C=C3	1.4 µM	2.8 µM	CC50 [3]: 38.9 µM; IC50 [4]: 700 nM; Activity [5]: Active; selectivity ratio [6]: 55.6
N#Cc1ccc(Nc2ccc3cccc4c3c2C(=O)C=C4)cc1	> 25 µM	> 25 µM	

Compound	IC50 [1]	IC50 [2]	further results
CCCNC1=Cc2cccc3cccc(c23)C1=O	> 25 µM	> 25 µM	Activity [9]: <25%; Activity [10]: <25%
O=C1C=C(N2CCN(c3ncccn3)CC2)c2cccc3cccc1c23	> 25 µM	> 25 µM	
COC1=Cc2cccc3ccc(-c4ccccc4)c(c23)C1=O			IC50 [8]: 35 to 40 µM
O=C1C=C(N2CCN(Cc3ccccc3)CC2)c2cccc3cccc1c23	9.7 µM	24 µM	CC50 [3]: 28.5 µM; IC50 [4]: 1100 nM; Activity [5]: Active; selectivity ratio [6]: 26
O=C1C=Cc2cccc3ccc(O)c1c23	> 25 µM	> 25 µM	
O=C1C(Nc2ccccn2)=Cc2cccc3cccc1c23	> 25 µM	> 25 µM	
Nc1ccc2cccc3c2c1C(=O)C=C3	26.2 µM	> 25 µM	
O=C1C(Nc2cccnc2)=Cc2cccc3cccc1c23	> 25 µM	> 25 µM	Activity [9]: <25%; Activity [10]: <25%
O=C1C(N2CCN(Cc3ccccc3)CC2)=Cc2cccc3cccc1c23	24 µM	26.4 µM	CC50 [3]: 122 µM; IC50 [4]: 2400 nM; Activity [5]: inactive; selectivity ratio [6]: 51
O=C1C=Cc2cccc3ccc(Nc4ccccn4)c1c23	> 25 µM	> 25 µM	
CN(CCO)c1ccc2cccc3c2c1C(=O)C=C3	> 25 µM	> 25 µM	
CN(C)CCNc1ccc2cccc3c2c1C=CC3=O	7.2 µM	32.7 µM	
CCCCCCCCCCCCCCCCOP(=O)([O-])OCC[N+](C)(C)C [MILTEFOSINE]	6.5 µM	3.3 µM	CC50 [3]: 73.7 µM; IC50 [4]: 3100 nM; Activity [5]: Active; selectivity ratio [6]: 23.8
O=C1C=C(N2CCCCC2)c2cccc3cccc1c23	> 25 µM	> 25 µM	
CN(CCO)C1=Cc2cccc3cccc(c23)C1=O	> 25 µM	> 25 µM	Activity [9]: <25%; Activity [10]: <25%
CN(C)CCNC1=CC(=O)c2cccc3cccc1c23	2.1 µM	4.3 µM	CC50 [3]: 95.6 µM; IC50 [4]: 600 nM; Activity [5]: Active; selectivity ratio [6]: 159; Ratio IC50 [7]: 3 - 5
CCCNC1=CC(=O)c2cccc3cccc1c23	> 25 µM	> 25 µM	
O=C1C=Cc2cccc3ccc(N4CCOCC4)c1c23	> 25 µM	> 25 µM	
CN(C)CCNC1=Cc2cccc3cccc(c23)C1=O	6 µM	9.6 µM	CC50 [3]: 122 µM; IC50 [4]: 900 nM; Activity [5]: Active; selectivity ratio [6]: 136; Ratio IC50 [7]: 3 - 5
O=C1C(N2CCOCC2)=Cc2cccc3cccc1c23	> 25 µM	> 25 µM	
O=C1C=Cc2c(N3CCN(Cc4ccccc4)CC3)ccc3cccc1c23	17.5 µM	26.3 µM	

Reference: ChEMBL document CHEMBL4138159, “Design, synthesis and evaluation of amino-substituted 1H-phenalen-1-ones as anti-leishmanial agents” (Eur J Med Chem, 2018)
